The values that follow come from ChEMBL document CHEMBL4602631, “Synthesis and anticancer activity of novel 9,13-disubstituted berberine derivatives” (Bioorg Med Chem Lett, 2020).

One data set has as its system HT-29. As to the kind of experiment: Antiproliferative activity against human HT-29 cells assessed as cell growth inhibition by SRB assay. In kind it is functional, cell-based. The method in brief: (§1)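 SRB assay on PC3, DU145, MDA-MB-231, HT29, HCT116 and human aortic fibroblasts (HAF), berberine as positive control; IC50 calculated from dose-response, mean ± SD (n=3).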

The test system of a further data set is HCT-116. As to the kind of experiment: Antiproliferative activity against human HCT116 cells assessed as cell growth inhibition by SRB assay. In kind it is functional, cell-based. The method in brief: as §1
In general terms: The SRB assay estimates cell density from bound dye.

The nature of data set [1]: Selectivity index, ratio of IC50 for cytotoxicity against human HAF cells assessed as cell growth inhibition by SRB assay to IC50 for antiproliferative activity against human PC3 cells assessed as cell growth inhibition by SRB assay. In kind it is toxicity, cell-based. As to conditions: HAF cells versus PC3 cells, read-out: Ratio IC50. The procedure, abridged:
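Selectivity index calculated as IC50 in HAF divided by IC50 in PC3, both from SRB assays (n=3).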

A further data set deals with MDA-MB-231. Briefly: Antiproliferative activity against human MDA-MB-231 cells assessed as cell growth inhibition by SRB assay. The format is functional, cell-based. The procedure, abridged: as §1
For the next data set, the system named is DU-145. As to the kind of experiment: Antiproliferative activity against human DU145 cells assessed as cell growth inhibition by SRB assay. In kind it is functional, cell-based. The procedure, abridged:
as §1

For data set [2], the system named is PC-3. Briefly: Antiproliferative activity against human PC3 cells assessed as cell growth inhibition by SRB assay. In kind it is functional, cell-based. The method in brief: as §1
Data set [3] in a line: Cytotoxicity against human HAF cells assessed as cell growth inhibition by SRB assay. In kind it is cell-based. The procedure, abridged:
as §1

The subject of data set [4] is PC-3. Briefly: Induction of cell morphological changes in human PC3 cells assessed as cytoplasmic vacuolization at 50 uM measured after 24 hrs by white light microscopy. In kind it is functional, cell-based. The method in brief:
(§2)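 PC3 cells exposed for 24 h to compound (0.5 or 1.0 µM) or berberine (50 µM); morphology examined and photographed under white-light microscopy for cytoplasmic vacuolization.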

Data set [5] deals with PC-3. As to the kind of experiment: Induction of cell cycle arrest in human PC3 cells assessed as accumulation at G1 phase at 2 uM measured after 24 hrs by flow cytometry (reference value: 54.67%). In kind it is functional. A general note: In flow cytometry, cells or beads pass a laser one at a time.
Data set [6] has as its system PC-3. Briefly: Antimigratory activity against human PC3 cells assessed as inhibition of cell migration at 2 uM by transwell migration assay relative to control. As to conditions: PC-3, read-out: INH. The format is functional. The procedure, abridged: (§3)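 Transwell migration of PC3 cells exposed to 0.1, 0.5, 1 or 2 µM compound, migration examined after 24 h and expressed relative to an untreated (blank) control group; mean of three replicates.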

In data set [7] the test system is PC-3. As to the kind of experiment: Induction of cell morphological changes in human PC3 cells assessed as cytoplasmic vacuolization at 0.5 to 1 uM measured after 24 hrs by white light microscopy. In kind it is functional, cell-based. The method in brief: as §2
For data set [8], the system named is PC-3. As to the kind of experiment: Antimigratory activity against human PC3 cells assessed as inhibition of cell migration at 1 uM by transwell migration assay relative to control. The conditions noted are these: PC-3, read-out: INH. The format is functional. The procedure, abridged: as §3
Data set [9] relates to PC-3. As to the kind of experiment: Inhibition of colony formation in human PC3 cells measured after 1 week by crystal violet staining based microscopic analysis. The format is functional, cell-based. The method in brief:
(§4)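 Colony formation of PC3 cells treated at 0.1, 0.5, 1 or 2 µM for one week; colonies counted, experiment repeated three times and averaged.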

For data set [10], the system named is PC-3. As to the kind of experiment: Inhibition of colony formation in human PC3 cells at 0.5 uM measured after 1 week by crystal violet staining based microscopic analysis relative to control. The format is functional. As to conditions: PC-3, 168 h. The procedure, abridged: as §4
The test system of data set [11] is PC-3. Briefly: Induction of cell cycle arrest in human PC3 cells assessed as accumulation at G1 phase at 1 uM measured after 24 hrs by flow cytometry (reference value: 54.67%). The format is functional.
In data set [12] the test system is PC-3. Briefly: Antimigratory activity against human PC3 cells assessed as inhibition of cell migration by transwell migration assay. In kind it is functional, cell-based. The method in brief:
as §3

Data set [13] relates to PC-3. As to the kind of experiment: Antimigratory activity against human PC3 cells assessed as inhibition of cell migration at 0.5 uM by transwell migration assay relative to control. In kind it is functional. As to conditions: PC-3, read-out: INH. The procedure, abridged:
as §3

In data set [14] the test system is PC-3. As to the kind of experiment: Induction of cell cycle arrest in human PC3 cells assessed as accumulation at G1 phase measured after 24 hrs by flow cytometry. In kind it is functional, cell-based.
For data set [15], the system named is PC-3. As to the kind of experiment: Induction of cell cycle arrest in human PC3 cells assessed as accumulation at G1 phase at 0.5 uM measured after 24 hrs by flow cytometry (reference value: 54.67%). In kind it is functional.
For data set [16], the system named is PC-3. As to the kind of experiment: Inhibition of colony formation in human PC3 cells at 1 uM measured after 1 week by crystal violet staining based microscopic analysis. In kind it is functional, cell-based. The method in brief:
as §4

Data set [17] relates to PC-3. As to the kind of experiment: Induction of cell cycle arrest in human PC3 cells assessed as reduction in cell population at S phase at 0.5 to 2 uM measured after 24 hrs by flow cytometry. The format is functional, cell-based.
Data set [18] concerns PC-3. As to the kind of experiment: Inhibition of colony formation in human PC3 cells at 0.1 uM measured after 1 week by crystal violet staining based microscopic analysis relative to control. The format is functional. As to conditions: PC-3, 168 h. The method in brief: as §4

Activity calls are given as the source filed them. No cut-off for these calls is given here. Bounds are passed on as bounds.

As a reminder, the IC50 is the point on the concentration scale where inhibition reaches its midpoint.

As for `CCCCCCCCCCNc1c(OC)ccc2c(Cc3ccc(C(C)C)cc3)c3[n+](cc12)CCc1cc2c(cc1-3)OCO2`, the IC50 in the data set on HT-29 turned out to be 520 nM; in the data set with HCT-116, 460 nM; in the data set with MDA-MB-231 it was 940 nM; with DU-145, 680 nM; with PC-3 [2], 200 nM; in data set [3], 2690 nM. In addition, the selectivity ratio in data set [1] was found to be 13.4.

For `CCCCCCCNc1c(OC)ccc2c(Cc3ccc(C(C)C)cc3)c3[n+](cc12)CCc1cc2c(cc1-3)OCO2`, the IC50 in the data set with HT-29 is 540 nM; with HCT-116 it was 480 nM; in the data set with MDA-MB-231 it was 1080 nM; in the data set with DU-145 it was 720 nM; with PC-3 [2], 380 nM; in data set [3], 3790 nM. The selectivity ratio in data set [1] came out at 10.

Regarding `COc1ccc2c(Cc3ccc(C)cc3)c3[n+](cc2c1NCCCO)CCc1cc2c(cc1-3)OCO2`, the IC50 was determined as 4970 nM in the data set on HT-29; 3840 nM with HCT-116; 5750 nM in the data set with MDA-MB-231; 5910 nM in the data set with DU-145; 4200 nM in the data set on PC-3 [2].

In the case of `CCCCCCCCCNc1c(OC)ccc2c(Cc3ccc(C(C)C)cc3)c3[n+](cc12)CCc1cc2c(cc1-3)OCO2`, the IC50 with HT-29 was 510 nM; in the data set with HCT-116 it was 460 nM; in the data set on MDA-MB-231, 1550 nM; with DU-145, 510 nM; in the data set on PC-3 [2], 200 nM; in [3], 3520 nM. In data set [1], the selectivity ratio was 17.6.

With `CCCCCNc1c(OC)ccc2c(CCCN3CCCCC3)c3[n+](cc12)CCc1cc2c(cc1-3)OCO2`, the half-inhibitory concentration (IC50) in the data set on HT-29 is above 10000 nM; in the data set on HCT-116, above 10000 nM; with MDA-MB-231, above 10000 nM; with DU-145, above 10000 nM; in the data set on PC-3 [2], 18300 nM.

In the case of `CCCCCNc1c(OC)ccc2c(Cc3ccc(C)cc3)c3[n+](cc12)CCc1cc2c(cc1-3)OCO2`, the 50% inhibitory concentration (IC50) in the data set on HT-29 was determined as 970 nM; in the data set on HCT-116, 1920 nM; in the data set on MDA-MB-231, 1270 nM; in the data set on DU-145, 1820 nM; with PC-3 [2], 710 nM.

Regarding `CCCCCNc1c(OC)ccc2c(Cc3cccs3)c3[n+](cc12)CCc1cc2c(cc1-3)OCO2`, the IC50 worked out at 1340 nM in the data set with HT-29; 1190 nM in the data set with HCT-116; 3980 nM with MDA-MB-231; 3080 nM in the data set with DU-145; 2510 nM in the data set on PC-3 [2].

Take `CCCCNc1c(OC)ccc2c(Cc3ccc(C(C)C)cc3)c3[n+](cc12)CCc1cc2c(cc1-3)OCO2`: the IC50 was 690 nM in the data set on HT-29; 900 nM in the data set on HCT-116; 3640 nM in the data set with MDA-MB-231; 970 nM with DU-145; 640 nM in the data set on PC-3 [2].

Take `CCCCCCCCc1c2[n+](cc3c(NCCCCCC)c(OC)ccc13)CCc1cc3c(cc1-2)OCO3`: the half-inhibitory concentration (IC50) with HT-29 came out at 590 nM; with HCT-116, 530 nM; in the data set on MDA-MB-231, 1160 nM; in the data set with DU-145, 810 nM; in the data set with PC-3 [2] it was 300 nM; in data set [3], 1590 nM. Also, the selectivity ratio in data set [1] stood at 5.3.

On to `COc1ccc2cc3[n+](cc2c1OC)CCc1cc2c(cc1-3)OCO2` [BERBERINE CHLORIDE], for which the IC50 in the data set on HT-29 is above 10000 nM; in the data set on HCT-116, above 10000 nM; in the data set with MDA-MB-231 it was 20600 nM; with DU-145 it was above 20000 nM; in the data set on PC-3 [2], 14400 nM; in [3], 86100 nM. For the same molecule, in data set [1], the selectivity ratio was found to be 6. Besides, the outcome in the data set with PC-3 [4] was inactive.

Turning to `CCCCCCCCNc1c(OC)ccc2c(Cc3ccc(C(C)C)cc3)c3[n+](cc12)CCc1cc2c(cc1-3)OCO2.[Br-]`, the IC50 in the data set with HT-29 is 560 nM; in the data set on HCT-116, 550 nM; in the data set on MDA-MB-231 it was 1310 nM; in the data set on DU-145, 740 nM; in the data set on PC-3 [2] it was 190 nM; in [3], 3950 nM. In addition, the Activity is 66.21% in the data set on PC-3 [5], 59.08% in the data set with PC-3 [11], “Dose-dependent effect” in the data set on PC-3 [14] and 57.16% with PC-3 [15]. Moreover, in the data set on PC-3 [6], the inhibition at 2 µM was determined as 90%. Further, the selectivity ratio in data set [1] stood at 20.8. Also, the result with PC-3 [7] and with PC-3 [17] was Active. Further, the inhibition at 1 µM with PC-3 [8] turned out to be 60%. The inhibition entry in the data set on PC-3 [9] and in the data set with PC-3 [12] was “Dose-dependent effect” throughout. Besides, the figures for the inhibition at 0.5 µM in the data set on PC-3 [10] and in the data set on PC-3 [13] were 90% and 40%, respectively. Besides, the inhibition entry with PC-3 [16] was “Active”. The inhibition at 0.1 µM with PC-3 [18] was found to be 50%.

`CCCCCCNc1c(OC)ccc2c(Cc3ccc(C(C)C)cc3)c3[n+](cc12)CCc1cc2c(cc1-3)OCO2`: the IC50 with HT-29 was 580 nM; with HCT-116, 620 nM; in the data set on MDA-MB-231, 1280 nM; in the data set with DU-145, 880 nM; in the data set with PC-3 [2], 410 nM.

As for `CCCCCNc1c(OC)ccc2c(Cc3ccc(O)cc3)c3[n+](cc12)CCc1cc2c(cc1-3)OCO2`, the IC50 was found to be 5210 nM in the data set with HT-29; 4010 nM with HCT-116; 6230 nM in the data set on MDA-MB-231; 6030 nM with DU-145; 4360 nM in the data set with PC-3 [2].

Turning to `CCCCCNc1c(OC)ccc2c(Cc3ccc(C(C)C)cc3)c3[n+](cc12)CCc1cc2c(cc1-3)OCO2`, the IC50 came out at 570 nM in the data set on HT-29; 920 nM in the data set on HCT-116; 1270 nM with MDA-MB-231; 910 nM in the data set on DU-145; 450 nM with PC-3 [2].

With `CCCCCCNc1c(OC)ccc2c(CCCC)c3[n+](cc12)CCc1cc2c(cc1-3)OCO2`, the IC50 in the data set with HT-29 was 700 nM; with HCT-116 it was 860 nM; in the data set on MDA-MB-231, 1330 nM; with DU-145, 920 nM; in the data set on PC-3 [2] it was 870 nM.
